Laboratory results from ChEMBL document CHEMBL4680311, “Synthesis, characterization, in vitro SAR study, and preliminary in vivo toxicity evaluation of naphthylmethyl substituted bis-imidazolium salts” (Bioorg Med Chem, 2021).

What was measured:
NCI-H460 [1] = assay: Cytotoxicity against human NCI-H460 cells assessed as cell growth inhibition measured after 72 hrs by MTT assay; assay type: functional, cell-based; details: NCI-H460, 72 h
Outline: (§1)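 Cells kept in RPMI 1640 with 10% FBS at 37 °C, 5% CO₂, passaged every 2–3 days; grown to confluence, seeded at 5,000–7,000 cells/well depending on line, incubated 24 h. Compounds dissolved in 1% DMSO, diluted in medium to 1, 4, 16, 32 μM (6 replicates each), 72 h exposure. MTT 3–4 h, medium aspirated, DMSO added, 15 min, OD 540 nm; IC50 relative to untreated cells.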

NCI-H1975 = assay: Cytotoxicity against human NCI-H1975 cells assessed as cell growth inhibition measured after 72 hrs by MTT assay; assay type: functional, cell-based; details: NCI-H1975, 72 h; outline: as §1
HCC827 = assay: Cytotoxicity against human HCC827 cells assessed as cell growth inhibition measured after 72 hrs by MTT assay; assay type: functional, cell-based; details: HCC827, 72 h; outline: as §1
A549 [2] = assay: Cytotoxicity against human A549 cells assessed as cell growth inhibition measured after 72 hrs by MTT assay; assay type: functional, cell-based; details: A549, 72 h; outline: as §1
A549 [3] = assay: Antiproliferative activity against human A549/ATCC cells assessed as cell growth at 10 uM incubated for 48 hrs by sulforhodamine B assay relative to control; assay type: functional; details: read-out: Activity
Outline: (§2)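 NCI DTP NCI-60 one-dose screen on the NSCLC panel. Cells were seeded at densities set by doubling rate and incubated 24 h. They were then exposed to a single 10 μM dose for 48 h. Each value is a growth percentage relative to the initial cell population: positive means net growth, negative means net cell kill.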

EKVX = assay: Antiproliferative activity against human EKVX cells assessed as cell growth at 10 uM incubated for 48 hrs by sulforhodamine B assay relative to control; assay type: functional; details: read-out: Activity; outline: as §2
HOP-62 = assay: Antiproliferative activity against human HOP-62 cells assessed as cell growth at 10 uM incubated for 48 hrs by sulforhodamine B assay relative to control; assay type: functional; details: read-out: Activity; outline: as §2
HOP-92 = assay: Antiproliferative activity against human HOP-92 cells assessed as cell growth at 10 uM incubated for 48 hrs by sulforhodamine B assay relative to control; assay type: functional; details: read-out: Activity; outline: as §2
NCI-H226 = assay: Antiproliferative activity against human NCI-H226 cells assessed as cell growth at 10 uM incubated for 48 hrs by sulforhodamine B assay relative to control; assay type: functional; details: read-out: Activity; outline: as §2
NCI-H23 = assay: Antiproliferative activity against human NCI-H23 cells assessed as cell growth at 10 uM incubated for 48 hrs by sulforhodamine B assay relative to control; assay type: functional; details: read-out: Activity; outline: as §2
NCI-H322M = assay: Antiproliferative activity against human NCI-H322M cells assessed as cell growth at 10 uM incubated for 48 hrs by sulforhodamine B assay relative to control; assay type: functional; details: read-out: Activity; outline: as §2
NCI-H460 [4] = assay: Antiproliferative activity against human NCI-H460 cells assessed as cell growth at 10 uM incubated for 48 hrs by sulforhodamine B assay relative to control; assay type: functional; details: read-out: Activity; outline: as §2
NCI-H522 = assay: Antiproliferative activity against human NCI-H522 cells assessed as cell growth at 10 uM incubated for 48 hrs by sulforhodamine B assay relative to control; assay type: functional; details: read-out: Activity; outline: as §2

Row | SMILES | IC50 (NCI-H460 [1]) [µM] | IC50 (NCI-H1975) [µM] | IC50 (HCC827) [µM] | IC50 (A549 [2]) [µM] | growth at 10 µM (A549 [3]) [%] | growth at 10 µM (EKVX) [%] | growth at 10 µM (HOP-62) [%] | growth at 10 µM (HOP-92) [%] | growth at 10 µM (NCI-H226) [%] | growth at 10 µM (NCI-H23) [%] | growth at 10 µM (NCI-H322M) [%] | growth at 10 µM (NCI-H460 [4]) [%] | growth at 10 µM (NCI-H522) [%]
1 | c1ccc2cc(Cn3cc[n+](CCn4cc[n+](Cc5ccc6ccccc6c5)c4)c3)ccc2c1 | 14 | > 30 | > 30 | > 30 | 64.1 | 91.4 | 86 | 79.2 | 82.7 | 88.9 | 86.4 | – | –
2 | c1ccc2cc(Cn3cc[n+](CCCCCCCn4cc[n+](Cc5ccc6ccccc6c5)c4)c3)ccc2c1 | 3 | 3 | 10 | 2 | 26.7 | 27.9 | 32.6 | – | 59.5 | 14.4 | 58.6 | 14.6 | 5.87
3 | c1ccc2cc(Cn3cc[n+](CCCCn4cc[n+](Cc5ccc6ccccc6c5)c4)c3)ccc2c1 | 4 | 11 | 13 | 4 | 49.3 | 58.1 | 54.8 | 68.4 | 82 | 44 | 90 | 38.2 | 43.4
4 | c1ccc2cc(Cn3cc[n+](CCCCCn4cc[n+](Cc5ccc6ccccc6c5)c4)c3)ccc2c1 | 2 | 12 | > 30 | 4 | 41.7 | 47.1 | 57 | 66 | 72.6 | 45.3 | 86.2 | 30.5 | 35.7
5 | c1ccc2cc(Cn3cc[n+](CCCCCCn4cc[n+](Cc5ccc6ccccc6c5)c4)c3)ccc2c1 | 2 | 6 | 12 | < 1 | 38.6 | 37.3 | 55.8 | 59.9 | 69.6 | 30.5 | 76.2 | 24.6 | 33.1
